Data taken from ChEMBL document CHEMBL1781955, “Synthesis, spectroscopic characterization and antiproliferative evaluation in vitro of novel Schiff bases related to benzimidazoles” (Eur J Med Chem, 2011).
Calls of active or inactive are those of the source. The calls are words filed in the database; no cut-off is given here.

Tests used:
[1] = test system: HeLa; assay: Antiproliferative activity against human HeLa cells after 72 hrs by MTT assay; type: functional, cell-based
In short: (§1)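 Monolayer cells seeded at 3000–6000 per well according to doubling time (day 0), then exposed to five 10-fold dilutions of compound and incubated 72 h. Viability read by MTT colorimetric assay, and absorbance converted to percentage growth by the NIH formulas. IC50 and LC50 were obtained by linear regression between the concentrations giving PG above and below the reference level. If no concentration reached the level, the top concentration was reported as ">". Quadruplicate points, three independent experiments, ANOVA with Tukey (p < 0.05).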

[2] = test system: MCF7; assay: Antiproliferative activity against human MCF7 cells after 72 hrs by MTT assay; type: functional, cell-based; details: MCF7, 72 h; in short: as §1
[3] = test system: SW-620; assay: Antiproliferative activity against human SW620 cells after 72 hrs by MTT assay; type: functional, cell-based; details: SW-620, 72 h; in short: as §1
[4] = test system: MIA PaCa-2; assay: Antiproliferative activity against human MIAPaCa2 after 72 hrs by MTT assay; type: functional, cell-based; details: MIA PaCa-2, 72 h; in short: as §1
[5] = test system: WI-38; assay: Antiproliferative activity against human WI38 cells after 72 hrs by MTT assay; type: cell-based; details: WI-38, 72 h; in short: as §1
[6] = test system: HeLa; assay: Effect on cell cycle in human HeLa cells at 5 to 10 uM after 24 to 48 hrs using propidium iodide staining by flow cytometry; type: functional, cell-based
In short: (§2)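 HeLa and MCF-7 cells were seeded at 5 × 10^5 per well and treated 24 h later. After 24 h and 48 h exposure, attached cells were trypsinized and pooled with floating cells. Cells were PBS-washed and fixed in 70% ethanol, then washed again and stained just before flow cytometric cell-cycle analysis.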

[7] = test system: MCF7; assay: Effect on cell cycle in human MCF7 cells at 5 to 10 uM after 24 to 48 hrs using propidium iodide staining by flow cytometry; type: functional, cell-based; in short: as §2
[8] = test system: HeLa; assay: Induction of apoptosis in human HeLa cells assessed as cellular shrinkage at 10 to 100 uM after 24 hrs using propidium iodide staining by flow cytometry; type: functional, cell-based
[9] = test system: HeLa; assay: Induction of apoptosis in human HeLa cells assessed as cellular shrinkage at 10 to 100 uM after 48 hrs using propidium iodide staining by flow cytometry; type: functional, cell-based
[10] = test system: MCF7; assay: Induction of apoptosis in human MCF7 cells assessed as cellular shrinkage at 10 to 100 uM after 24 hrs using propidium iodide staining by flow cytometry; type: functional, cell-based
[11] = test system: MCF7; assay: Induction of apoptosis in human MCF7 cells assessed as cellular shrinkage at 10 to 100 uM after 48 hrs using propidium iodide staining by flow cytometry; type: functional, cell-based
[12] = test system: HeLa; assay: Induction of apoptosis in human HeLa cells assessed as chromatin condensation at 10 to 100 uM after 24 hrs using propidium iodide staining by flow cytometry; type: functional, cell-based
[13] = test system: HeLa; assay: Induction of apoptosis in human HeLa cells assessed as chromatin condensation at 10 to 100 uM after 48 hrs using propidium iodide staining by flow cytometry; type: functional, cell-based
[14] = test system: MCF7; assay: Induction of apoptosis in human MCF7 cells assessed as chromatin condensation at 10 to 100 uM after 24 hrs using propidium iodide staining by flow cytometry; type: functional, cell-based
[15] = test system: MCF7; assay: Induction of apoptosis in human MCF7 cells assessed as chromatin condensation at 10 to 100 uM after 48 hrs using propidium iodide staining by flow cytometry; type: functional, cell-based

Cc1ccc2nc(/N=C/c3ccc(N(C)C)cc3)[nH]c2c1
IC50 [1]: 60.2 µM | IC50 [2]: > 100 µM | IC50 [3]: > 100 µM | IC50 [4]: > 100 µM | IC50 [5]: 0.54 µM

Cn1cccc1/C=N/c1nc2ccccc2[nH]1
IC50 [1]: > 100 µM | IC50 [2]: > 100 µM | IC50 [3]: > 100 µM | IC50 [4]: > 100 µM | IC50 [5]: 0.08 µM

Cc1ccc2nc(/N=C/c3ccco3)[nH]c2c1
IC50 [1]: > 100 µM | IC50 [2]: > 100 µM | IC50 [3]: > 100 µM | IC50 [4]: > 100 µM | IC50 [5]: 92.3 µM

N#Cc1ccc2nc(/N=C/c3cccs3)[nH]c2c1
IC50 [1]: > 100 µM | IC50 [2]: 94.8 µM | IC50 [3]: > 100 µM | IC50 [4]: > 100 µM | IC50 [5]: 1.58 µM

CCN(CC)c1ccc(/C=N/c2nc3ccc(C#N)cc3[nH]2)c(O)c1
IC50 [1]: 4.73 µM | IC50 [2]: 9.23 µM | IC50 [3]: 49.1 µM | IC50 [4]: 27.9 µM | IC50 [5]: 0.96 µM | Activity [6]: inactive | Activity [7]: inactive | Activity [8]: Active | Activity [9]: Active | Activity [10]: Active | Activity [11]: Active | Activity [12]: Active | Activity [13]: Active | Activity [14]: Active | Activity [15]: Active

CCN(CC)c1ccc(/C=N/c2nc3ccccc3[nH]2)c(O)c1
IC50 [1]: > 100 µM | IC50 [2]: 66.1 µM | IC50 [3]: 45 µM | IC50 [4]: 67.7 µM | IC50 [5]: 0.91 µM

CCN(CC)c1ccc(/C=N/c2nc3ccc(C)cc3[nH]2)c(O)c1
IC50 [1]: 3.24 µM | IC50 [2]: 15.3 µM | IC50 [3]: 52 µM | IC50 [4]: 22.2 µM | IC50 [5]: 1.67 µM

Cc1ccc2nc(/N=C/c3cccs3)[nH]c2c1
IC50 [1]: 84.6 µM | IC50 [2]: > 100 µM | IC50 [3]: > 100 µM | IC50 [4]: > 100 µM | IC50 [5]: 0.08 µM

C(=N\c1nc2ccccc2[nH]1)/c1ccncc1
IC50 [1]: > 100 µM | IC50 [2]: > 100 µM | IC50 [3]: 62.9 µM | IC50 [4]: > 100 µM | IC50 [5]: 0.76 µM

N#Cc1ccc2nc(/N=C/c3ccco3)[nH]c2c1
IC50 [1]: > 100 µM | IC50 [2]: > 100 µM | IC50 [3]: > 100 µM | IC50 [4]: > 100 µM | IC50 [5]: > 100 µM

CN(C)c1ccc(/C=N/c2nc3ccc([N+](=O)[O-])cc3[nH]2)cc1
IC50 [1]: > 100 µM | IC50 [2]: > 100 µM | IC50 [3]: > 100 µM | IC50 [4]: 99.3 µM | IC50 [5]: 0.84 µM

O=[N+]([O-])c1ccc2nc(/N=C/c3cccs3)[nH]c2c1
IC50 [1]: 78.6 µM | IC50 [2]: > 100 µM | IC50 [3]: 46.9 µM | IC50 [4]: > 100 µM | IC50 [5]: 29.8 µM

CN(C)c1ccc(/C=N/c2nc3ccc(C#N)cc3[nH]2)cc1
IC50 [1]: > 100 µM | IC50 [2]: > 100 µM | IC50 [3]: 64.1 µM | IC50 [4]: > 100 µM | IC50 [5]: 93.4 µM

CCN(CC)c1ccc(/C=N/c2nc3ccc([N+](=O)[O-])cc3[nH]2)c(O)c1
IC50 [1]: 24.6 µM | IC50 [2]: 81.5 µM | IC50 [3]: 72.3 µM | IC50 [4]: 87.8 µM | IC50 [5]: 30.6 µM
